For assay [1], the target named is T1, Trifunctional purine biosynthetic protein adenosine-3 (Homo sapiens) (UniProt P22102).
T1 sequence (whole entry): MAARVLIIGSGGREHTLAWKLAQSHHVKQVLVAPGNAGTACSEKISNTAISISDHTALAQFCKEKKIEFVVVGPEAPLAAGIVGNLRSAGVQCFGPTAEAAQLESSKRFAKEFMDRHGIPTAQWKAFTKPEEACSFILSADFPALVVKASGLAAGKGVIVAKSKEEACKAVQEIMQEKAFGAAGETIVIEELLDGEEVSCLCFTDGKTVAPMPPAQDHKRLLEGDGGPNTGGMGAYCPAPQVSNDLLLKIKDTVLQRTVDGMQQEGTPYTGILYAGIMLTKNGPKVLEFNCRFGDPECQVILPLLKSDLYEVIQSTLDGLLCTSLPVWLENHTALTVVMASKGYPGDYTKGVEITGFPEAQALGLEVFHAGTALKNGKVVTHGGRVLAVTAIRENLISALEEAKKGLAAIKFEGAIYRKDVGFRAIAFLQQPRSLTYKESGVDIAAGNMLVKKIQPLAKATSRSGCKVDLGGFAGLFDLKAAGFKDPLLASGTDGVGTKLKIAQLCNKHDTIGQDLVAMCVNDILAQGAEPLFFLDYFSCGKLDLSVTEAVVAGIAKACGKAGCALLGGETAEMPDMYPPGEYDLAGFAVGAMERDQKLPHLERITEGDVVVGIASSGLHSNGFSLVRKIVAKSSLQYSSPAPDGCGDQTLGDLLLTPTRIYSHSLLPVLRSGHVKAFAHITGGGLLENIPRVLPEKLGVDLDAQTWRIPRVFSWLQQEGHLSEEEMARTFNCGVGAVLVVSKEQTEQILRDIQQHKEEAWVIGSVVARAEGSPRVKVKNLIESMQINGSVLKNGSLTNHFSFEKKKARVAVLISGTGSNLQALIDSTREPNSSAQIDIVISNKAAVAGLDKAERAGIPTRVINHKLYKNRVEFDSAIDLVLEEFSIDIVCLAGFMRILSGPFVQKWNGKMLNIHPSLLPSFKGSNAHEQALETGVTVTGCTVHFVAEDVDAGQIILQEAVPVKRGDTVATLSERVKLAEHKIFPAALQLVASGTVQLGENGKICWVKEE
Description: In vitro inhibitory activity against Glycinamide ribonucleotide transformylase (GAR Tfase) after 3 min at 250 uM; Not active.

In assay [2] the test system is CCRF-CEM. Description: Cytotoxicity in the absence of thymidine and presence of hypoxanthine against CCRF-CEM cell line. In kind it is functional, cell-based. The following applies: Homo sapiens. The gist of the method:
(§1)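 CCRF-CEM cells were grown in purine- and pyrimidine-free medium, with thymidine and/or hypoxanthine added or omitted as each line specifies. The cytotoxic potency was reported as an IC50 (µM).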

Assay [3] addresses T1, Trifunctional purine biosynthetic protein adenosine-3 (Homo sapiens). Put plainly: In vitro inhibitory activity against Glycinamide ribonucleotide transformylase (GAR Tfase) after 7 hr at 250 uM.
Assay [4] concerns CCRF-CEM. Description: Cytotoxicity in the absence of hypoxanthine and presence of thymidine against CCRF-CEM cell line. The following applies: Homo sapiens. In kind it is functional, cell-based. The gist of the method: as §1
In assay [5] the target is T1, Trifunctional purine biosynthetic protein adenosine-3 (Homo sapiens). Description: In vitro inhibitory activity against Glycinamide ribonucleotide transformylase (GAR Tfase) after 6 hr at 250 uM; Not active.
Assay [6] deals with CCRF-CEM. Description: Cytotoxicity in the presence of thymidine and hypoxanthine against CCRF-CEM cell line. In kind it is functional, cell-based. The following applies: Homo sapiens. An outline of the steps: as §1
In assay [7] the test system is CCRF-CEM. Description: Cytotoxicity in the absence of thymidine and hypoxanthine against CCRF-CEM cell line. The assay is classed as functional, cell-based. The following applies: Homo sapiens. The gist of the method:
as §1

For assay [8], the target named is T1, Trifunctional purine biosynthetic protein adenosine-3 (Homo sapiens). Put plainly: In vitro inhibitory activity against Glycinamide ribonucleotide transformylase (GAR Tfase) following 3 min pre-incubation at 250 uM concentration.
Assay [9] has the same target. Description: In vitro inhibitory activity against Glycinamide ribonucleotide transformylase (GAR Tfase) after 30 min at 250 uM; Not active.
The target of assay [10] is T2, Bifunctional purine biosynthesis protein ATIC (Homo sapiens, UniProt P31939). Description: In vitro inhibitory activity against Aminoimidazole carboxamide ribonucleotide transformylase pre-incubated for 12 hr at 250 uM; Not active. The gist of the method:
(§2)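 The AICAR Tfase assay solution was pre-incubated with inhibitor (250 µM, or 25 µM where the line states) for 12 h at room temperature. The reaction was then started by adding AICAR, and enzyme inhibition was measured.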
Target sequence in this assay (P31939 whole entry, looked up): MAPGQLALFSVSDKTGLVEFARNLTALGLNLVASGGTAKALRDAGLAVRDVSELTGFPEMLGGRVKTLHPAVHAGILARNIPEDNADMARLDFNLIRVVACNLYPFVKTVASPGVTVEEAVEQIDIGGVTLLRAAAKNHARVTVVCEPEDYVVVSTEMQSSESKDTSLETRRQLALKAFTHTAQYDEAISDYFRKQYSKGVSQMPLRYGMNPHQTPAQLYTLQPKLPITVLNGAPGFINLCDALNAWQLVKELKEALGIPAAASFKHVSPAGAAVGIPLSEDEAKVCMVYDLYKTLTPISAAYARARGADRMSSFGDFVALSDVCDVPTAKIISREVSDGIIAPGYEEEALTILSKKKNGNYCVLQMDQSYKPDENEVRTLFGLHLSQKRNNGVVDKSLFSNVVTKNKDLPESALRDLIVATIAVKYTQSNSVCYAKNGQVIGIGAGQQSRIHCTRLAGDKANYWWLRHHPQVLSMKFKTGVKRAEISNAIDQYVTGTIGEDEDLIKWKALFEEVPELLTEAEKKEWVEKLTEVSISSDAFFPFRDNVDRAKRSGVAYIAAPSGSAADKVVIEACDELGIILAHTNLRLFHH

In assay [11] the target is T2, Bifunctional purine biosynthesis protein ATIC. Put plainly: In vitro inhibitory activity against Aminoimidazole carboxamide ribonucleotide transformylase after 12 hr at 250 uM; Not active.
Target sequence in this assay (P31939 whole entry, looked up): as above
Assay [12] addresses T1, Trifunctional purine biosynthetic protein adenosine-3 (Homo sapiens). Description: In vitro inhibitory activity against Glycinamide ribonucleotide transformylase (GAR Tfase) after 6 hr at 250 uM. In kind it is functional.
Assay [13] has as its target T2, Bifunctional purine biosynthesis protein ATIC. Description: In vitro inhibitory activity against Aminoimidazole carboxamide ribonucleotide transformylase. The gist of the method:
as §2
Target sequence in this assay (P31939 whole entry): as the sequence (P31939 whole entry, looked up) above

For assay [14], the target named is T1, Trifunctional purine biosynthetic protein adenosine-3 (Homo sapiens). Description: In vitro inhibitory activity against Glycinamide ribonucleotide transformylase (GAR Tfase) after 1 hr at 25 uM; […].
Assay [15] has the same target. Description: In vitro inhibitory activity against Glycinamide ribonucleotide transformylase (GAR Tfase) after 30 min at 25 uM; Not active.
Assay [16] has the same target. Description: (§3) In vitro inhibitory activity against Glycinamide ribonucleotide transformylase (GAR Tfase) after 6 hr at 25 uM.
Assay [17] has the same target. Put plainly: In vitro inhibitory activity against Glycinamide ribonucleotide transformylase (GAR Tfase+GAR) following 3 min pre-incubation at 250 uM concentration.
Assay [18] has the same target. Put plainly: In vitro inhibitory activity against Glycinamide ribonucleotide transformylase (GAR Tfase) after 3 min at 25 uM.
Assay [19] has the same target. Description: In vitro inhibitory activity against Glycinamide ribonucleotide transformylase (GAR Tfase+GAR) pre-incubation of 6 hr at 250 uM concentration.
For assay [20] the target is unchanged. Put plainly: In vitro inhibitory activity against Glycinamide ribonucleotide transformylase (GAR Tfase+GAR) following 30 min pre-incubation at 250 uM concentration.
For assay [21] the target is unchanged. Description: In vitro inhibitory activity against Glycinamide ribonucleotide transformylase (GAR Tfase) after 3 min at 25 uM; […].
Assay [22] shares this target. Description: In vitro inhibitory activity at 250 uM concentration against Glycinamide ribonucleotide transformylase (GAR Tfase) pre-incubation time (6 hr).
For assay [23] the target is unchanged. Described as §3. This is another data set of the same source.
Assay [24] has as its target T2, Bifunctional purine biosynthesis protein ATIC. Description: In vitro inhibitory activity against Aminoimidazole carboxamide ribonucleotide transformylase pre-incubed for 12 hr at 250 uM. The gist of the method: as §2
Target sequence in this assay (P31939 whole entry, looked up): as above
For assay [25], the target named is T1, Trifunctional purine biosynthetic protein adenosine-3 (Homo sapiens). Description: In vitro inhibitory activity against Glycinamide ribonucleotide transformylase (GAR Tfase) after 30 min at 25 uM.

Calls of active or inactive are those of the source. The calls are words filed in the database; no cut-off is given here.

Consider six compounds from ChEMBL document CHEMBL1133492, “Design, synthesis, and biological evaluation of fluoronitrophenyl substituted folate analogues as potential inhibitors of GAR transformylase and AICAR transformylase” (Bioorg Med Chem Lett, 2000).

With `Nc1nc(N)c(CCCNc2cc(F)ccc2[N+](=O)[O-])c(O)n1`, the inhibition result in assay [1], in assay [5], in assay [9] and in assay [10] was “inactive” in each case. The IC50 in assay [2], in [4], in [6] and in assay [7] was above 100 µM each time. In addition, the inhibition in assay [3] is 64%; in assay [8], 86%.
`Nc1nc(N)c(CCCNc2ccc([N+](=O)[O-])c(F)c2F)c(O)n1`: the inhibition entry in assay [11], in assay [1] and in [9] was “inactive” throughout. For the same compound, the inhibition in assay [12] is 59%. Further, the IC50 in [2] is 76 µM; in [4] it was 68 µM; in [6], 73 µM; in assay [7], 76 µM.
For the compound `Nc1nc(O)c2cc(CN(Cc3ccc(F)c([N+](=O)[O-])c3)c3ccc(C(=O)NC(CCC(=O)O)C(=O)O)cc3)ccc2n1` (centres undefined), the Ki in assay [13] is 17 µM.
`Nc1nc(N)c(CCNc2cc(F)c(F)cc2[N+](=O)[O-])c(O)n1`: the inhibition entry in assay [1], in assay [14], in [9] and in assay [10] was “inactive” each time. The concentration for half-maximal inhibition (IC50) worked out at 37 µM in [2], 43 µM in assay [4], 58 µM in assay [6] and 55 µM in assay [7].
For the compound `Nc1nc(N)c(CCCNc2cc(F)c([N+](=O)[O-])cc2[N+](=O)[O-])c(O)n1`, the inhibition result in assay [15] and in assay [21] was “inactive” in each case. Also, the inhibition in [16] is 58%; in assay [17], 100%; in [18], 76%; in [19], 2%; in [20], 75%; in assay [22] it was 39%. In addition, the inhibition in [23] came out at 56%; in assay [24], 64%; in assay [8], 76%; in assay [25], 71%. Moreover, the IC50 in assay [2] is 1 µM; in assay [4], 1.1 µM; in assay [6], 1.2 µM; in assay [7], 1 µM.
`Nc1nc2ccc(CN(Cc3ccc([N+](=O)[O-])c(F)c3)c3ccc(C(=O)NC(CCC(=O)O)C(=O)O)cc3)cc2c(=O)[nH]1` (centres undefined) displayed a Ki in assay [13] of 52 µM.

In general, inhibition refers to the share of the control response that was lost under treatment. As usually defined, the IC50 is the point on the concentration scale where inhibition reaches its midpoint. The Ki is the equilibrium dissociation constant of an inhibitor or competing ligand from its target.
